PfG6PD inh: PfG6PD (Plasmodium falciparum) enzyme inhibition; PfGluPho enzyme, NADPH resazurin-diaphorase fluorescence; inhibition, % at 20 µM; 350,000 compounds, 0.78% hits; AID 504690;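 active = inhibition reaching at least a set limit at 20 µM in the primary screen, cut at about 59% in these data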;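 note: 0% = DMSO wells with substrate and 100% = DMSO wells lacking glucose-6-phosphate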
Redox H2O2 prof: compounds producing H2O2 with reducing agent – biochemical, NIH compound library profiling, artefact control for MLSCN library redox annotation, primary screen; 200,000 compounds, 0.03% hits; activation, % at 10 µM; DTT-dependent redox cycling H2O2, phenol red/HRP absorbance; 100% = 100 µM peroxide control, 0% = buffer;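 active = activation of at least 50% relative to the plate's high and low controls in the primary single-dose screen; inactive = activation below 50%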;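 note: compound incubated with DTT at 0.8 mM final as the reducing agent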
Diaph act CS: counter-screen for diaphorase-based assays: diaphorase activators and chemical reducers; Diaphorase/resazurin coupled assay, resorufin fluorescence, 16 min; active compounds read high; 1 = vehicle wells, 0 = NADH-free wells; activation factor at 20 µM; 190,000 compounds, 0.005% hits; AID 1229;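 active = diaphorase activity raised at least twofold by the compound at 20 µM; inactive = activation factor below 2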
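Measured by – red resorufin fluorescence at 544/590 nm excitation/emission · Test system – Clostridium kluyveri diaphorase, purified enzyme · Incubation – reaction time 16 min, room temperature · Buffer or medium – 50 mM HEPES pH 7.4 with 4.542 mM MgCl2, 0.005% Tween 20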
Diaphorase inh: inhibits diaphorase or chemically oxidizes, flagging diaphorase assay artifacts; diaphorase resazurin-to-resorufin fluorescence, NADH, 16 min; bacterial (C. kluyveri) enzyme, not human; inhibition, % at 20 µM; 190,000 compounds, 0.69% hits; AID 1217;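 active = primary screen inhibition at 20 µM above a set limit, cut at about 50% in these data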;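 note: plate controls were DMSO with full reaction for no effect and wells lacking NADH for full effect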
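Assay system – diaphorase enzyme from Clostridium kluyveri · Amount – diaphorase 0.14 U/mL (working solution) · Times – reaction incubation of 16 min at room temperature · Controls – No-NADH positive control and DMSO neutral control · Signal – resorufin fluorescence 544/590 nm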
G6PDH counter: L. mesenteroides G6PDH inhibition counter-screen | Purified L. mesenteroides G6PDH, diaphorase/resazurin coupled fluorescence, 45 min | inhibition, % at 5 µM | 200,000 compounds, 0.12% hits | AID 1020
Lmaj promast: reduces viability of Leishmania major promastigotes | resazurin fluorescence viability | inhibition, % at 10 µM | 200,000 compounds, 9% hits | AID 1063;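 note: promastigotes grown with compound for 44 hours at 28 °C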
DTT redox conf: redox cycling H2O2 generation, confirmed | shares compounds with Redox H2O2 prof | DTT-dependent redox cycling H2O2, phenol red-HRP absorbance | EC50, µM | 60 compounds, 40% hits;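 active = EC50 under a set limit for hydrogen peroxide production with the reducing agent DTT present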
L major 1uM: blocks Leishmania major promastigote growth at 1 uM, repeat screen; 1,100 compounds, 13% hits; L. major promastigote growth, resazurin fluorescence, 48 h; inhibition, % at 1 µM; shares compounds with Lmaj promast;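 active = inhibition above about 50% in both repeat tests, limit read from the data; inconclusive = one repeat under the set limit, the other over it; inactive = both repeats under the set limit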
Numbers without * were called inactive; ? = inconclusive; . = no result shown. Many of the other results were omitted from the sample, so hits are more common in it than they were. Cut-off read from the data, not from the text of the source, unless noted: active = inhibition above about 50%; inactive = the rest.

SMILES	PfG6PD inh	Redox H2O2 prof	Diaph act CS	Diaphorase inh	G6PDH counter	Lmaj promast	L major 1uM	others
O=C(O)c1ccc2c(c1)C1C(Cl)C(Sc3ccccc3[N+](=O)[O-])CC1C(c1cccc([N+](=O)[O-])c1)N2 (centres undefined)	45.6	-0.1	0.3	66.0*	8.9	-4.6	.
CC(C)(O)[C@H]1O[C@H]2CC[C@@]3(C)[C@@](O)(CC[C@H]4Cc5c([nH]c6ccccc56)[C@@]43C)C2=CC1=O	23.4	0.1	0.8	18.3	-2.6	94.3*	14.3
CN(C)C(=S)SSC(=S)N(C)C	95.0*	-0.2	0.8	22.6	5.3	100.6*	99.4*
FC(F)(F)c1ccc2c(c1)N(CCCN1CCN(CCCl)CC1)c1ccccc1S2	15.0	0.0	1.1	-8.8	12.5	100.4*	-10.3
CCN1C[C@]2(OC(=O)c3ccccc3NC(C)=O)CCC(OC)C34C5C[C@H]6C(OC)[C@]5(O)[C@](O)(C[C@@H]6OC)C(C[C@@H]32)[C@H]14 (some centres undefined)	-8.4	.	.	.	.	.	.
COC(=O)C1=C(c2ccc(F)cc2F)C[C@@H]2CC[C@H]1N2C(=O)N1CCCCC1	-0.4	.	.	.	.	.	.
C[C@H](CO)N1C[C@H](C)[C@H](CN(C)C(=O)Oc2ccccc2)OCc2cnnn2CCCC1=O	14.9	.	.	.	.	.	.
C=CCn1c(O)c(C(C)=O)c(=O)[nH]c1=O (tested in a mixture with another compound)	-6.5	.	.	.	.	.	.
COc1ccccc1C1=NCc2nnc(C)n2-c2ccc(Cl)cc21	-17.1	-0.8	0.8	18.7	8.7	60.6*	-15.5
COC(=O)[C@@H]1[C@@H](C(=O)OC)C2(c3ccccc3-c3ccccc32)N(c2ccc(Cl)cc2)N1C#N	15.1	-0.3	0.8	17.3	2.0	74.2*	57.1*
CCOc1ccc(N2C(=O)NC(=O)/C(=C/c3cnc(SC)nc3)C2=O)cc1	-7.6	-1.7	1	1.7	13.4	-2.6	.
COc1ccc(C2=NCc3nnc(C)n3-c3ccc(Cl)cc32)cc1Cl	-5.0	0.5	1.1	-5.6	2.2	8.4	.
Cc1ccc(-c2nn(Cc3ccccc3)cc2C=O)cc1C	4.9	-0.3	0.8	16.9	-2.7	53.5*	-7.0
O=P(Nc1cccnc1)(Oc1ccccc1)Oc1ccccc1	0.1	0.2	0.8	16.0	14.6	93.2*	30.4
CCOc1cc(C2NCc3ccccc3-n3cccc32)ccc1O (centres undefined)	-8.9	0.0	0.9	11.1	4.3	99.2*	-17.9
COc1ccccc1CN1CCN(C(=O)COc2ccc3ccccc3c2)CC1	3.3	.	.	.	.	.	.
CN1CCN(C(=O)COc2ccc(-c3nc4ccccc4s3)cc2)CC1	15.6	2.2	0.9	5.3	6.1	100.3*	.
CN1CCCC(C(=O)c2ccc(-c3ccccc3)cc2)C1 (centres undefined)	-8.8	.	.	.	.	.	.
CC[C@H]1CN2CC[C@@]3(C(=O)Nc4ccccc43)[C@@H]2C[C@@H]1/C(=C\OC)C(=O)OC	7.7	.	.	.	.	.	.
Cn1c(NN=O)nc2ccccc21	2.5	6.5	1.1	-11.4	-1.5	97.4*	.
CN[C@H]1C[C@H]2O[C@@](C)([C@H]1OC)n1c3ccccc3c3c4c(c5c6ccccc6n2c5c31)C(=O)NC4	.	0.7	0.6	42.2	18.8	100.3*	100.6*
Cc1ccc(-c2cc(-c3ccc(C)cc3)[n+](C)o2)cc1	0.6	-0.1	1	-3.3	-5.9	100.2*	98.6*
CCC1(CC)C(=O)N(Cc2ccccc2)C(=O)N(Cc2ccccc2)C1=O	4.5	0.0	0.9	8.4	4.4	81.9*	?
C[C@H]1C[C@@H](C)C(=O)[C@@H]([C@H](O)CC2CC(=O)NC(=O)C2)C1	1.5	-0.3	1.1	-7.8	7.5	100.3*	100.4*
Cc1cccc(CN2CCN(c3ccc(Cl)cc3)CC2)c1	6.9	-2.0	1	0.8	3.2	-1.1	.
SMILES	PfG6PD inh	Redox H2O2 prof	Diaph act CS	Diaphorase inh	G6PDH counter	Lmaj promast	L major 1uM	others
Cc1cccc(NP2(=O)NCCCN2)c1	-6.8	.	.	.	.	.	.
COc1cc2c3cc1Oc1c(OC)c(OC)cc4c1[C@H](Cc1ccc(cc1)Oc1cc(ccc1O)C[C@H]3N(C)CC2)N(C)CC4	33.8	.	.	.	.	.	.
CCCCn1c(NS(=O)(=O)c2ccccc2)c(C(=O)OCC)c2nc3ccccc3nc21	9.3	167.5*	0.8	16.6	42.1	99.0*	.	DTT redox conf=>50
O=C(c1ccc(-c2ccccc2)c(F)c1)C1CCCN(CCO)C1 (centres undefined)	-1.0	0.0	1	-0.8	8.0	99.3*	63.1*
Cc1nnc2n1-c1ccc(Cl)cc1C(c1ccccc1)=NC2	.	.	0.8	16.5	-1.4	.	.
COc1ccc(OC)c(CN2CCN(C(=O)Cc3ccccc3)CC2)c1	5.9	.	.	.	.	.	.
CN1CCN(Cc2nc3ccccc3n2C)CC1	-8.8	-0.1	0.8	16.1	3.1	-8.1	.
COCc1cc(OC(=O)N(C)C)nc(-c2ccccc2)n1	2.0	.	.	.	.	.	.
O=C1CN(O)C(c2ccccc2Cl)=c2cc(Br)ccc2=N1	-4.0	.	.	.	.	.	.
C[C@@]1(CO)[C@H](O)CC[C@@]2(C)[C@H]1CC[C@H]1C[C@@H]3C[C@@]12CC[C@]3(O)CO	.	0.4	1	2.2	53.5*	99.9*	95.1*
CC12CCC3C(CCC4(O)CC(O)CCC34C=NO)C1(O)CCC2C1=COC(=O)C1 (centres undefined)	4.2	.	.	.	.	.	.
Cc1ccc(CN2C(=O)NC(=O)C3(Cc4c(nc5ccccn5c4=O)N4CCCCCC43)C2=O)cc1 (centres undefined)	8.3	1.8	0.9	12.0	-0.5	84.5*	.
C1=C(c2c[nH]c3ccccc23)CCNC1	.	1.4	1	2.5	6.7	99.9*	46.8
Cc1cccc(N2C(=O)NC(=O)/C(=C\c3cc(C)n(-c4sc5c(c4C#N)CCCC5)c3C)C2=O)c1C	12.2	0.0	0.7	27.5	2.1	-2.7	.
CCCCn1c(=O)c(C(=O)Nc2ccccc2N)c(O)c2ccccc21	5.8	.	.	.	.	.	.
N#CC1c2ccccc2-n2nncc2CN1C(=O)CCc1ccccc1 (centres undefined)	-10.6	.	.	.	.	.	.
Cn1cc2c([N+](=O)[O-])cc([N+](=O)[O-])cc2n1	.	-1.9	0.7	27.5	17.2	99.7*	-3.8
O=C1N(c2ccc(Cl)cc2)C(c2cccnc2)N2CCCN12 (centres undefined)	9.9	-0.2	1	1.1	4.6	69.4*	17.0
CC(=O)O/C(=C1\CC2C3CC=C4CC(OC(C)=O)CCC4(C)C3CCC2(C)C1=O)C(F)(F)F (centres undefined)	-9.5	.	.	.	.	.	.
c1ccc2c(c1)[nH]c1cnccc12	22.3	-0.8	0.9	5.3	5.3	2.2	.
